Assay results as given in ChEMBL document CHEMBL1140808, “Antiproliferative effects of dibenzocyclooctadiene lignans isolated from Schisandra chinensis in human cancer cells” (Bioorg Med Chem Lett, 2008).
Activity calls are given as the source filed them. No cut-off for these calls is given here.

Tests used:
K562 = assay: Antiproliferative activity against human K562 cells after 72 hrs by MTT assay; assay type: functional, cell-based
SNU-638 = assay: Antiproliferative activity against human SNU638 cells after 72 hrs by SRB assay; assay type: functional, cell-based
HCT-15 = assay: Antiproliferative activity against human HCT15 cells after 72 hrs by SRB assay; assay type: functional, cell-based
T47D = assay: Antiproliferative activity against human T47D cells after 72 hrs by SRB assay; assay type: functional, cell-based
A549 [1] = assay: Antiproliferative activity against human A549 cells after 72 hrs by SRB assay; assay type: functional, cell-based
SK-HEP1 = assay: Antiproliferative activity against human SK-HEP1 cells after 72 hrs by SRB assay; assay type: functional, cell-based; conditions: SK-HEP1, 72 h
MDA-MB-231 = assay: Antiproliferative activity against human MDA-MB-231 cells after 72 hrs by SRB assay; assay type: functional, cell-based; conditions: MDA-MB-231, 72 h
A549 [2] = assay: Cell cycle arrest in human A549 cells assessed as accumulation at G2/M phase at 10 uM after 24 hrs; assay type: functional
Procedure, shortened: (§1)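 A549 human lung cancer cells exposed 24 h to the lignan over 3.75–60 µM. Cell cycle distribution measured by flow cytometry. The percentage of cells in each phase (G0/G1, S, G2/M, sub-G1) was derived by cell cycle modelling of the DNA histograms.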

A549 [3] = assay: Cell cycle arrest in human A549 cells assessed as accumulation at G0/G1 phase at 40 uM after 24 hrs; assay type: functional; procedure, shortened: as §1
A549 [4] = assay: Inhibition of human retinoblastoma protein phosphorylation in A549 cells after 24 hrs; assay type: cell-based
Procedure, shortened: (§2)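 Protein levels measured by Western blot in A549 human lung cancer cells after 24 h exposure to a range of lignan concentrations.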

A549 [5] = assay: Effect on cdk2 expression in human A549 cells after 24 hrs; assay type: functional, cell-based; procedure, shortened: as §2
A549 [6] = assay: Cell cycle arrest in human A549 cells assessed as accumulation at subG1 phase at 5 uM after 24 hrs; assay type: functional; procedure, shortened: as §1
A549 [7] = assay: Effect on cyclin A expression in human A549 cells at 60 uM after 24 hrs; assay type: functional, cell-based; procedure, shortened: as §2
A549 [8] = assay: Cell cycle arrest in human A549 cells assessed as accumulation at G0/G1 phase at 20 uM after 24 hrs; assay type: functional; procedure, shortened: as §1
A549 [9] = assay: Cell cycle arrest in human A549 cells assessed as accumulation at S phase at 10 uM after 24 hrs; assay type: functional; procedure, shortened: as §1
A549 [10] = assay: Cell cycle arrest in human A549 cells assessed as accumulation at G0/G1 phase at 10 uM after 24 hrs; assay type: functional; procedure, shortened: as §1
A549 [11] = assay: Cell cycle arrest in human A549 cells assessed as accumulation at S phase at 20 uM after 24 hrs; assay type: functional; procedure, shortened: as §1
A549 [12] = assay: Cell cycle arrest in human A549 cells assessed as accumulation at S phase at 60 uM after 24 hrs; assay type: functional; procedure, shortened: as §1
A549 [13] = assay: Cell cycle arrest in human A549 cells assessed as accumulation at subG1 phase at 60 uM after 24 hrs; assay type: functional; procedure, shortened: as §1
A549 [14] = assay: Cell cycle arrest in human A549 cells assessed as accumulation at S phase at 5 uM after 24 hrs; assay type: functional; procedure, shortened: as §1
A549 [15] = assay: Cell cycle arrest in human A549 cells assessed as accumulation at G2/M phase at 40 uM after 24 hrs; assay type: functional; procedure, shortened: as §1
A549 [16] = assay: Cell cycle arrest in human A549 cells assessed as accumulation at G2/M phase at 20 uM after 24 hrs; assay type: functional; procedure, shortened: as §1
A549 [17] = assay: Cell cycle arrest in human A549 cells assessed as accumulation at G0/G1 phase at 60 uM after 24 hrs; assay type: functional; procedure, shortened: as §1
A549 [18] = assay: Cell cycle arrest in human A549 cells assessed as accumulation at subG1 phase at 10 uM after 24 hrs; assay type: functional; procedure, shortened: as §1
A549 [19] = assay: Cell cycle arrest in human A549 cells assessed as accumulation at S phase at 40 uM after 24 hrs; assay type: functional; procedure, shortened: as §1
A549 [20] = assay: Cell cycle arrest in human A549 cells assessed as accumulation at subG1 phase at 20 uM after 24 hrs; assay type: functional; procedure, shortened: as §1
A549 [21] = assay: Cell cycle arrest in human A549 cells assessed as accumulation at G2/M phase at 60 uM after 24 hrs; assay type: functional; procedure, shortened: as §1
A549 [22] = assay: Cell cycle arrest in human A549 cells assessed as accumulation at subG1 phase at 40 uM after 24 hrs; assay type: functional; procedure, shortened: as §1
A549 [23] = assay: Effect on cyclin D1 expression in human A549 cells after 24 hrs; assay type: functional, cell-based; procedure, shortened: as §2
A549 [24] = assay: Effect on cdk4 expression in human A549 cells after 24 hrs; assay type: functional, cell-based; procedure, shortened: as §2
A549 [25] = assay: Cell cycle arrest in human A549 cells assessed as accumulation at G2/M phase at 5 uM after 24 hrs; assay type: functional; procedure, shortened: as §1
A549 [26] = assay: Effect on p27 expression in human A549 cells after 24 hrs; assay type: functional, cell-based; procedure, shortened: as §2
A549 [27] = assay: Cell cycle arrest in human A549 cells assessed as accumulation at G0/G1 phase at 5 uM after 24 hrs; assay type: functional; procedure, shortened: as §1

Structure (SMILES): COc1cc2c(c(OC)c1OC)-c1c(cc3c(c1OC)OCO3)C[C@H](C)[C@H](C)C2 (stereo in doubt; form 1) [WUWEIZISU B]
- IC50 (K562; k562): 22 µM
- IC50 (SNU-638; snu-638): 23.1 µM
- IC50 (HCT-15; hct-15): 14.1 µM
- IC50 (T47D; t47d): 19.2 µM
- IC50 (A549 [1]; a549): 21.1 µM

Structure (SMILES): COc1cc2c(c(OC)c1OC)-c1c(cc3c(c1OC)OCO3)C[C@H](C)[C@H](C)C2 (stereo in doubt; form 2) [WUWEIZISU B]
- IC50 (K562; k562): 62.6 µM
- IC50 (SNU-638; snu-638): > 100 µM
- IC50 (HCT-15; hct-15): 88.1 µM
- IC50 (T47D; t47d): > 100 µM
- IC50 (SK-HEP1): > 100 µM
- IC50 (A549 [1]; a549): 87.8 µM
- IC50 (MDA-MB-231): > 100 µM

Structure (SMILES): COc1cccc2c1C(=O)c1c(O)c3c(c(O)c1C2=O)C[C@@](O)(C(=O)CO)C[C@@H]3O[C@H]1C[C@H](N)[C@H](O)[C@H](C)O1 [DOXORUBICIN]
- IC50 (SNU-638; Homo sapiens, SNU-638, 72 h): 0.07 µM
- IC50 (HCT-15; Homo sapiens, HCT-15, 72 h): 0.6 µM
- IC50 (T47D; Homo sapiens, T47D, 72 h): 0.1 µM
- IC50 (SK-HEP1): 0.1 µM
- IC50 (A549 [1]; Homo sapiens, A549, 72 h): 0.1 µM
- IC50 (MDA-MB-231): 0.2 µM

Structure (SMILES): COc1cc2c(c(OC)c1OC)-c1c(cc3c(c1OC)OCO3)C[C@H](C)[C@](C)(O)C2 [GOMISIN A]
- IC50 (K562; Homo sapiens, K562, 72 h): > 100 µM
- IC50 (SNU-638; Homo sapiens, SNU-638, 72 h): 90.5 µM
- IC50 (HCT-15; Homo sapiens, HCT-15, 72 h): > 100 µM
- IC50 (T47D; Homo sapiens, T47D, 72 h): > 100 µM
- IC50 (SK-HEP1): > 100 µM
- IC50 (A549 [1]; Homo sapiens, A549, 72 h): 84.1 µM
- IC50 (MDA-MB-231): > 100 µM

Structure (SMILES): C/C=C(\C)C(=O)O[C@H]1c2cc(OC)c(OC)c(OC)c2-c2c(cc3c(c2OC)OCO3)C[C@H](C)[C@]1(C)O [GOMISIN B]
- IC50 (K562; Homo sapiens, K562, 72 h): > 100 µM
- IC50 (SNU-638; Homo sapiens, SNU-638, 72 h): > 100 µM
- IC50 (HCT-15; Homo sapiens, HCT-15, 72 h): > 100 µM
- IC50 (T47D; Homo sapiens, T47D, 72 h): > 100 µM
- IC50 (SK-HEP1): > 100 µM
- IC50 (A549 [1]; Homo sapiens, A549, 72 h): > 100 µM
- IC50 (MDA-MB-231): > 100 µM

Structure (SMILES): COc1cc2c(c(OC)c1OC)-c1c(cc3c(c1OC)OCO3)C[C@H](C)[C@](C)(O)[C@H]2OC(=O)c1ccccc1 [GOMISIN C]
- IC50 (K562; Homo sapiens, K562, 72 h): > 100 µM
- IC50 (SNU-638; Homo sapiens, SNU-638, 72 h): 44.7 µM
- IC50 (HCT-15; Homo sapiens, HCT-15, 72 h): > 100 µM
- IC50 (T47D; Homo sapiens, T47D, 72 h): 51.2 µM
- IC50 (SK-HEP1): 70.4 µM
- IC50 (A549 [1]; Homo sapiens, A549, 72 h): > 100 µM
- IC50 (MDA-MB-231): 56.4 µM

Structure (SMILES): COc1cc2c(c(OC)c1OC)-c1c(cc(OC)c(OC)c1OC)C[C@H](C)[C@H](C)C2 [SCHISANDRIN A]
- IC50 (K562; Homo sapiens, K562, 72 h): > 100 µM
- IC50 (SNU-638; Homo sapiens, SNU-638, 72 h): 53.1 µM
- IC50 (HCT-15; Homo sapiens, HCT-15, 72 h): > 100 µM
- IC50 (T47D; Homo sapiens, T47D, 72 h): 40 µM
- IC50 (SK-HEP1): 42 µM
- IC50 (A549 [1]; Homo sapiens, A549, 72 h): > 100 µM
- IC50 (MDA-MB-231): > 100 µM

Structure (SMILES): COc1c2c(cc3c1-c1c(cc4c(c1OC)OCO4)C[C@H](C)[C@H](C)C3)OCO2 [SCHISANDRIN C]
- IC50 (K562; Homo sapiens, K562, 72 h): > 100 µM
- IC50 (SNU-638; Homo sapiens, SNU-638, 72 h): > 100 µM
- IC50 (HCT-15; Homo sapiens, HCT-15, 72 h): > 100 µM
- IC50 (T47D; Homo sapiens, T47D, 72 h): > 100 µM
- IC50 (SK-HEP1): > 100 µM
- IC50 (A549 [1]; Homo sapiens, A549, 72 h): > 100 µM
- IC50 (MDA-MB-231): > 100 µM

Structure (SMILES): C/C=C(\C)C(=O)O[C@H]1c2cc(OC)c(OC)c(OC)c2-c2c(cc3c(c2O)OCO3)C[C@H](C)[C@]1(C)O [SCHISANTHERIN C]
- Activity (A549 [2]): 18%
- Activity (A549 [3]): 65.3%
- Activity (A549 [4]): Active
- Activity (A549 [5]): inactive
- Activity (A549 [6]): 0.6%
- Activity (A549 [7]): inactive
- Activity (A549 [8]): 57.9%
- IC50 (K562; Homo sapiens, K562, 72 h): 11.3 µM
- Activity (A549 [9]): 31.6%
- Activity (A549 [10]): 50.4%
- Activity (A549 [11]): 26%
- Activity (A549 [12]): 8.2%
- Activity (A549 [13]): 2.5%
- Activity (A549 [14]): 31.8%
- IC50 (SNU-638; Homo sapiens, SNU-638, 72 h): 15.3 µM
- IC50 (HCT-15; Homo sapiens, HCT-15, 72 h): 5.6 µM
- Activity (A549 [15]): 15.9%
- Activity (A549 [16]): 16.2%
- Activity (A549 [17]): 75%
- Activity (A549 [18]): 1.5%
- Activity (A549 [19]): 18.8%
- IC50 (T47D; Homo sapiens, T47D, 72 h): 26.1 µM
- IC50 (SK-HEP1): 19.9 µM
- Activity (A549 [20]): 0.6%
- Activity (A549 [21]): 10.8%
- IC50 (A549 [1]; Homo sapiens, A549, 72 h): 5.6 µM
- Activity (A549 [22]): 1.1%
- Activity (A549 [23]): inactive
- IC50 (MDA-MB-231): 33.5 µM
- Activity (A549 [24]): inactive
- Activity (A549 [25]): 18.1%
- Activity (A549 [26]): Active
- Activity (A549 [27]): 50.1%

Structure (SMILES): COc1cc2c(c(OC)c1OC)-c1c(cc(OC)c(OC)c1OC)C[C@](C)(O)[C@@H](C)C2 [SCHIZANDRIN]
- IC50 (K562; Homo sapiens, K562, 72 h): 25 µM
- IC50 (SNU-638; Homo sapiens, SNU-638, 72 h): 21.1 µM
- IC50 (HCT-15; Homo sapiens, HCT-15, 72 h): 50.2 µM
- IC50 (T47D; Homo sapiens, T47D, 72 h): 19.8 µM
- IC50 (SK-HEP1): 71.3 µM
- IC50 (A549 [1]; Homo sapiens, A549, 72 h): 20.7 µM
- IC50 (MDA-MB-231): 61.5 µM
